{
  "source": "ChEMBL document CHEMBL1275442",
  "about": "“Pharmacokinetics and tissue distribution of anidulafungin in rats” (Antimicrob Agents Chemother, 2008)",
  "assay_type_in_all_cases": "ADME, organism-based",
  "key": {"[1]": {"test_system": "Lung", "experiment": "Drug level in Long Evans rat lung assessed as radioactivity per gram of tissue at 5 mg/kg, iv administered as single bolus dose measured 6 hrs postdose by autoradiography", "set-up": "dose 5 mg/kg, route intravenous", "conditions": "in vivo", "procedure,_shortened": "(§1)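 Male pigmented Long Evans (HsdBlu:LE) rats, 7.5 weeks old, 202 to 217 g, single iv [¹⁴C]anidulafungin; one rat per sampling time. Euthanized by isoflurane and cardiac-puncture exsanguination. Sagittal whole-body sections quantified by phosphorimaging autoradiography, single samples corrected for section thickness across multiple sections per tissue. Concentrations (μg eq/g drug-derived radioactivity) interpolated from least-squares standard curves per scan.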"}, "[2]": {"test_system": "Liver", "experiment": "Drug level in Long Evans rat liver assessed as high disposition of radioactivity per gram of tissue at 5 mg/kg, iv administered as single bolus dose measured 12 hrs postdose by autoradiography", "set-up": "dose 5 mg/kg, route intravenous", "conditions": "in vivo", "procedure,_shortened": "as §1"}, "[3]": {"experiment": "Tmax in F344 rat spleen at 5 mg/kg, iv administered as single bolus dose by HPLC method", "set-up": "dose 5 mg/kg, route intravenous", "procedure,_shortened": "(§2)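 F344 males, 10 to 11 weeks old and 223.6 to 243.8 g, got a single 5 mg/kg iv dose of [14C]anidulafungin over about 5 min. Plasma and tissues were collected predose and at 0.083 to 72 h, n = 3 per time point. Parent drug was quantified by HPLC-UV, with LLOQ/ULOQ of 20/5,120 ng/ml in plasma and 220/56,320 ng/g in tissue. Noncompartmental parameters came from a composite mean concentration-time profile.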"}, "[4]": {"experiment": "Cmax in F344 rat spleen at 5 mg/kg, iv administered as single bolus dose after 30 min by HPLC method", "set-up": "dose 5 mg/kg, route intravenous", "procedure,_shortened": "(§3)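 Male F344 rats, 10–11 weeks, 223.6–243.8 g, given one IV dose of [¹⁴C]anidulafungin, 5 mg/kg, over about 5 min. Tissues and blood sampled at 0.083–72 h (n = 3 rats per time). Parent drug measured by HPLC; LLOQ/ULOQ were 20/5,120 ng/ml for plasma and 220/56,320 ng/g for tissue. Noncompartmental parameters taken from the composite mean profile.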"}, "[5]": {"test_system": "Zone of skin", "experiment": "Drug level in Long Evans rat skin assessed as radioactivity per gram of tissue at 5 mg/kg, iv administered as single bolus dose measured 6 hrs postdose by autoradiography", "set-up": "dose 5 mg/kg, route intravenous", "conditions": "in vivo", "procedure,_shortened": "(§4)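 Male pigmented Long Evans (HsdBlu:LE) rats, 7.5 weeks old and 202 to 217 g, got a single iv dose of [14C]anidulafungin at 5 mg/kg. One rat per time point (0.5, 6, 12, 24, 72, 168 h) was euthanised by isoflurane and cardiac-puncture exsanguination. Sagittal whole-body sections were quantified by phosphorimaging. Samples were thickness-corrected, and concentrations (μg eq/g) were interpolated from least-squares standard curves.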"}, "[6]": {"test_system": "Zone of skin", "experiment": "AUC (0 to 24 hrs) in F344 rat skin assessed as total compound-derived radioactivity per gram of tissue at 5 mg/kg, iv administered as single bolus dose […]", "set-up": "time < 24 hr, dose 5 mg/kg, route intravenous", "conditions": "in vivo", "procedure,_shortened": "(§5)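 Same F344 study: single 5 mg/kg IV [¹⁴C]anidulafungin given over about 5 min. Total drug-derived radioactivity (parent plus metabolites) counted by liquid scintillation, in […]. Noncompartmental analysis of the composite mean profile.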"}, "[7]": {"test_system": "Blood", "experiment": "Tmax in F344 rat blood assessed as total compound-derived radioactivity at 5 mg/kg, iv administered as single bolus dose […]", "set-up": "dose 5 mg/kg, route intravenous", "conditions": "in vivo", "procedure,_shortened": "(§6)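 Male F344 rats, 10 to 11 weeks old and 223.6 to 243.8 g, got one iv dose of [14C]anidulafungin at 5 mg/kg over about 5 min. Blood, CSF, kidney, liver, lung, quadriceps, spleen and skin were sampled predose and at 0.083 to 72 h, 3 rats per time. Total radioactivity (parent plus metabolites) was measured by liquid scintillation counting. Parameters were noncompartmental, from a composite mean profile.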"}, "[8]": {"test_system": "Liver", "experiment": "Drug level in Long Evans rat liver assessed as low disposition of radioactivity per gram of tissue at 5 mg/kg, iv administered as single bolus dose measured 72 hrs postdose by autoradiography", "set-up": "dose 5 mg/kg, route intravenous", "conditions": "in vivo", "procedure,_shortened": "as §1"}, "[9]": {"test_system": "Kidney", "experiment": "Drug level in Long Evans rat kidney assessed as high disposition of radioactivity per gram of tissue at 5 mg/kg, iv administered as single bolus dose measured 6 hrs postdose by autoradiography", "set-up": "dose 5 mg/kg, route intravenous", "conditions": "in vivo", "procedure,_shortened": "as §1"}, "[10]": {"test_system": "Blood", "experiment": "Half life in F344 rat blood assessed as total compound-derived radioactivity at 5 mg/kg, iv administered as single bolus dose […]", "set-up": "dose 5 mg/kg, route intravenous", "conditions": "in vivo", "procedure,_shortened": "as §6"}, "[11]": {"test_system": "Cerebrospinal fluid", "experiment": "Tmax in F344 rat cerebrospinal fluid assessed as total compound-derived radioactivity at 5 mg/kg, iv administered as single bolus dose […]", "set-up": "dose 5 mg/kg, route intravenous", "conditions": "in vivo", "procedure,_shortened": "as §6"}, "[12]": {"test_system": "Kidney", "experiment": "Drug level in Long Evans rat kidney assessed as high disposition of radioactivity per gram of tissue at 5 mg/kg, iv administered as single bolus dose measured 12 hrs postdose by autoradiography", "set-up": "dose 5 mg/kg, route intravenous", "conditions": "in vivo", "procedure,_shortened": "as §1"}, "[13]": {"experiment": "Drug level in Long Evans rat eye assessed as radioactivity per gram of tissue at 5 mg/kg, iv administered as single bolus dose measured 72 hrs postdose by autoradiography", "set-up": "dose 5 mg/kg, route intravenous", "conditions": "in vivo", "procedure,_shortened": "as §1"}, "[14]": {"test_system": "Kidney", "experiment": "Half life in F344 rat kidney assessed as total compound-derived radioactivity at 5 mg/kg, iv administered as single bolus dose […]", "set-up": "dose 5 mg/kg, route intravenous", "conditions": "in vivo", "procedure,_shortened": "as §6"}, "[15]": {"test_system": "Muscle tissue", "experiment": "AUC (0 to infinity) in F344 rat muscle assessed as total compound-derived radioactivity per gram of tissue at 5 mg/kg, iv administered as single bolus dose […]", "set-up": "time infinity, dose 5 mg/kg, route intravenous", "conditions": "in vivo", "procedure,_shortened": "as §5"}, "[16]": {"test_system": "Kidney", "experiment": "AUC (0 to 24 hrs) in F344 rat kidney assessed as total compound-derived radioactivity per gram of tissue at 5 mg/kg, iv administered as single bolus dose […]", "set-up": "time < 24 hr, dose 5 mg/kg, route intravenous", "conditions": "in vivo", "procedure,_shortened": "as §5"}, "[17]": {"experiment": "Tmax in F344 rat lung at 5 mg/kg, iv administered as single bolus dose by HPLC method", "set-up": "dose 5 mg/kg, route intravenous", "procedure,_shortened": "as §2"}, "[18]": {"test_system": "Cerebrospinal fluid", "experiment": "Drug level in Long Evans rat cerebrospinal fluid assessed as radioactivity per gram of tissue at 5 mg/kg, iv administered as single bolus dose measured 0.5 hrs postdose by autoradiography", "set-up": "dose 5 mg/kg, route intravenous", "conditions": "in vivo", "procedure,_shortened": "as §1"}, "[19]": {"experiment": "Tmax in F344 rat plasma at 5 mg/kg, iv administered as single bolus dose by HPLC method", "set-up": "dose 5 mg/kg, route intravenous", "procedure,_shortened": "as §2"}, "[20]": {"test_system": "Liver", "experiment": "Drug level in Long Evans rat liver assessed as low disposition of radioactivity per gram of tissue at 5 mg/kg, iv administered as single bolus dose measured 24 hrs postdose by autoradiography", "set-up": "dose 5 mg/kg, route intravenous", "conditions": "in vivo", "procedure,_shortened": "as §1"}, "[21]": {"test_system": "Spleen", "experiment": "AUC (0 to 24 hrs) in F344 rat spleen assessed as total compound-derived radioactivity per gram of tissue at 5 mg/kg, iv administered as single bolus dose […]", "set-up": "time < 24 hr, dose 5 mg/kg, route intravenous", "conditions": "in vivo", "procedure,_shortened": "as §5"}, "[22]": {"test_system": "Spleen", "experiment": "Drug level in Long Evans rat spleen assessed as radioactivity per gram of tissue at 5 mg/kg, iv administered as single bolus dose measured 6 hrs postdose by autoradiography", "set-up": "dose 5 mg/kg, route intravenous", "conditions": "in vivo", "procedure,_shortened": "as §4"}, "[23]": {"test_system": "Spleen", "experiment": "Half life in F344 rat spleen assessed as total compound-derived radioactivity at 5 mg/kg, iv administered as single bolus dose […]", "set-up": "dose 5 mg/kg, route intravenous", "conditions": "in vivo", "procedure,_shortened": "as §6"}, "[24]": {"test_system": "Zone of skin", "experiment": "AUC (0 to 24 hrs) in F344 rat skin at 5 mg/kg, iv administered as single bolus dose", "set-up": "time < 24 hr, dose 5 mg/kg, route intravenous", "conditions": "in vivo", "procedure,_shortened": "as §3"}, "[25]": {"test_system": "Lung", "experiment": "AUC (0 to 24 hrs) in F344 rat lung at 5 mg/kg, iv administered as single bolus dose", "set-up": "time < 24 hr, dose 5 mg/kg, route intravenous", "conditions": "in vivo", "procedure,_shortened": "as §3"}, "[26]": {"test_system": "Cerebrospinal fluid", "experiment": "AUC (0 to infinity) in F344 rat cerebrospinal fluid assessed as total compound-derived radioactivity per gram of tissue at 5 mg/kg, iv administered as single bolus dose […]", "set-up": "time infinity, dose 5 mg/kg, route intravenous", "conditions": "in vivo", "procedure,_shortened": "as §5"}, "[27]": {"test_system": "Plasma", "experiment": "AUC (0 to infinity) in F344 rat plasma assessed as total compound-derived radioactivity per gram of tissue at 5 mg/kg, iv administered as single bolus dose […]", "set-up": "time infinity, dose 5 mg/kg, route intravenous", "conditions": "in vivo", "procedure,_shortened": "as §5"}},
  "data": [
    {"smiles": "CCCCCOc1ccc(-c2ccc(-c3ccc([14C](=O)N[C@H]4C[C@@H](O)[C@@H](O)NC(=O)[C@@H]5[C@@H](O)[C@@H](C)CN5C(=O)[C@H]([C@@H](C)O)NC(=O)[C@H]([C@H](O)[C@@H](O)c5ccc(O)cc5)NC(=O)[C@@H]5C[C@@H](O)CN5C(=O)[C@H]([C@@H](C)O)NC4=O)cc3)cc2)cc1", "note": "[14C-ANIDULAFUNGIN]", "values": [
      {"measurement": "Drug uptake", "setting": "[1]", "value": 22.88, "unit": "ugequiv"},
      {"measurement": "Drug uptake", "setting": "[2]", "value": 25.01, "unit": "ugequiv"},
      {"measurement": "Tmax", "setting": "[3]", "value": 30, "unit": "min"},
      {"measurement": "Cmax", "setting": "[4]", "value": 24200, "unit": "ng/g"},
      {"measurement": "Drug uptake", "setting": "[5]", "value": 5.39, "unit": "ugequiv"},
      {"measurement": "AUC", "setting": "[6]", "value": 190.73, "unit": "ugequiv.hr/g"},
      {"measurement": "Tmax", "setting": "[7]", "value": 4.98, "unit": "min"},
      {"measurement": "Drug uptake", "setting": "[8]", "value": 7.22, "unit": "ugequiv"},
      {"measurement": "Drug uptake", "setting": "[9]", "value": 20.66, "unit": "ugequiv"},
      {"measurement": "t1/2", "setting": "[10]", "value": 1710, "unit": "min"},
      {"measurement": "Tmax", "setting": "[11]", "value": 4.98, "unit": "min"},
      {"measurement": "Drug uptake", "setting": "[12]", "value": 14.1, "unit": "ugequiv"},
      {"measurement": "Drug uptake", "setting": "[13]", "value": 0.72, "unit": "ugequiv"},
      {"measurement": "t1/2", "setting": "[14]", "value": 48.5, "unit": "h"},
      {"measurement": "AUC", "setting": "[15]", "value": 139.22, "unit": "ugequiv.hr/g"},
      {"measurement": "AUC", "setting": "[16]", "value": 920.18, "unit": "ugequiv.hr/g"},
      {"measurement": "Tmax", "setting": "[17]", "value": 4.98, "unit": "min"},
      {"measurement": "Drug uptake", "setting": "[18]", "value": 5.51, "unit": "ugequiv"},
      {"measurement": "Tmax", "setting": "[19]", "value": 4.98, "unit": "min"},
      {"measurement": "Drug uptake", "setting": "[20]", "value": 14.7, "unit": "ugequiv"},
      {"measurement": "AUC", "setting": "[21]", "value": 822.61, "unit": "ugequiv.hr/g"},
      {"measurement": "Drug uptake", "setting": "[22]", "value": 22.15, "unit": "ugequiv"},
      {"measurement": "t1/2", "setting": "[23]", "value": 40.3, "unit": "h"},
      {"measurement": "AUC", "setting": "[24]", "value": 102.72, "unit": "µg·h/g"},
      {"measurement": "AUC", "setting": "[25]", "value": 557.77, "unit": "µg·h/g"},
      {"measurement": "AUC", "setting": "[26]", "value": 0.95, "unit": "ugequiv.hr/g"},
      {"measurement": "AUC", "setting": "[27]", "value": 177.87, "unit": "ugequiv.hr/g"}
    ]}
  ]
}
